# Screening data: PubChem, The Scripps Research Institute Molecular Screening Center
# CHO parental Ca = counter-screen: ATP calcium response change in parental CHO cells. 330,000 compounds, 0.63% hits. parental CHO-K1, ATP-induced calcium, Fluo-8 fluorescence. inhibition, % at 5.6 µM;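 active = inhibition above that plate's mean sample inhibition plus 3 SD, cut at about 26% in these data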;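 note: 0% = ATP-challenged DMSO wells and 100% = DMSO wells without ATP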
#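 Assay system – parental CHO cells · Reagent – ATP stimulus · Detection – intracellular calcium via Fluo-8 no-wash fluorescent dye · Evaluation – percent inhibition of ATP-evoked calcium rise, normalized to controls · Controls – ATP wells versus no-ATP DMSO wells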
# OX1R antag-1 = human HCRTR1 antagonism | O43613 | inhibition, % at 5 µM | CHO/OX1R cells, Fluo-8 calcium fluorescence, orexin A | 330,000 compounds, 0.43% hits;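 active = inhibition above its plate's threshold, mean inhibition of all tested compounds on the plate plus 3 SD, cut at about 37% in these data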;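 note: 0% = orexin A challenge wells and 100% = SB-334867-A antagonist wells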
# Target sequence (O43613 whole entry, looked up): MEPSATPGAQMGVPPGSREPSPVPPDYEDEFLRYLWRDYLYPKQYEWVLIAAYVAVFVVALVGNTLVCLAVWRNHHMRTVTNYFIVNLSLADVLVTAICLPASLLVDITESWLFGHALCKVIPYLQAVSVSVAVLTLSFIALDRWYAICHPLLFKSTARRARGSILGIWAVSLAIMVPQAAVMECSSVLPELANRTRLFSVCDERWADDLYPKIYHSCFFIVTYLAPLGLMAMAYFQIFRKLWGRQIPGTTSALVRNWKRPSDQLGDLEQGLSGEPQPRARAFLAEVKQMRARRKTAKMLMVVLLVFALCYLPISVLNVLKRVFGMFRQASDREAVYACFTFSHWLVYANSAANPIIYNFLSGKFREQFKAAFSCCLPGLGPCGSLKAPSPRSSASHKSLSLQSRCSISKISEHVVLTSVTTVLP
# OX1R antag-2 = antagonists of human orexin 1 receptor (OX1R); OX1R-expressing cells, FRET antagonist read-out; inhibition, % at 6.6 µM; 330,000 compounds, 1.8% hits; AID 485270; in the data active = inhibition mostly above about 38%, no sharp cut-off; inactive = mostly below about 40%;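 note: 0% = agonist challenge alone and 100% = reference antagonist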
# GalR3 antag = blocks the human galanin receptor 3; inhibition, % at 3 µM; 360,000 compounds, 0.44% hits; HEK293 GalR3-CNG cAMP membrane potential fluorescence; galR3 body fused to GalR1 C-terminus; O60755; AID 651719;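 active = inhibition above the screen-wide average plus 3 SD, cut at about 13% in these data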;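 note: forskolin and galanin both at EC90 stimulate the cells; cAMP rise reported by CNG channel membrane potential dye signal; 0% = forskolin plus galanin with DMSO and 100% = forskolin alone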
# GPR7 antagonist = blocks human GPR7 receptor signaling; 290,000 compounds, 1.1% hits; P48145; inhibition, % at 4.4 µM; GPR7-expressing cells, fluorescence antagonist assay; in the data active = inhibition above about 16%, passing the limit was not always enough;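 note: cells stimulated with the agonist NPW; 0% = agonist with vehicle and 100% = vehicle without agonist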
# GPR7 antag cf = confirmation of human GPR7 antagonists | GPR7-expressing cells, calcium fluorescence antagonist mode | shares compounds with GPR7 antagonist | inhibition, % at 4.4 µM | 2,400 compounds, 52% hits; in the data active = inhibition above about 24%;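 note: stimulated with the GPR7 agonist NPW; 0% = agonist plus vehicle and 100% = vehicle alone without agonist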
# MCHR1 antag = MCHR1 (human) antagonism in GPR7 counter-screen. shares compounds with GPR7 antagonist. MCHR1-expressing cells, fluorescence antagonist assay. inhibition, % at 4.4 µM. 2,400 compounds, 62% hits; in the data active = inhibition above about 22%;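 note: 0% = vehicle with agonist and 100% = vehicle without agonist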
# * marks the source's active call; other numbers are inactive results; . = no result given. The list is not random: actives were taken first. Their share in the collection is about 3.1%.
SMILES,CHO parental Ca,OX1R antag-1,OX1R antag-2,GalR3 antag,GPR7 antagonist,GPR7 antag cf,MCHR1 antag
COc1cccc(-c2cnc3c(NC=O)cc(-c4cc(OC)c(OC)c(OC)c4)cn23)c1,.,.,.,-1,.,.,.
COc1ccccc1Cc1c(-c2ccccc2)nc2c3ccccc3ccn12,.,.,.,-6,.,.,.
COc1cc(Br)c(/C=C/c2ccc3cccc(O)c3n2)cc1OC,-1,-10,9,-8,-3,.,.
CC(C)(C)c1ccc(C(=O)NCC2CCCN2S(=O)(=O)c2ccccc2)cc1 (centres undefined),-15,-32,23,-3,.,.,.
CS(=O)(=O)c1ccc(C(=O)OCc2nnc(-c3ccc(Cl)cc3)o2)cc1[N+](=O)[O-],13,4,31,.,35*,88*,78*
CCn1nc(C)c(CN2CCC(C(=O)Nc3cccc(-c4cccc(Cl)c4)c3)CC2)c1C,-17,-28,1,-3,26*,19,51*
Cc1ccc(S(=O)(=O)N2CCC(C(=O)N3CCCC(C(F)(F)F)C3)CC2)cc1C (centres undefined),-18,-27,10,-4,.,.,.
COC(=O)c1cc(S(=O)(=O)NCCc2sccc2C)c[nH]1,-14,-2,6,-8,7,.,.
O=c1c2cc(NC(=S)NCCCN3CCC(Cc4ccccc4)CC3)ccc2nc2n1CCCCC2,-6,-4,16,-2,22*,52*,73*
C=CCN1C(=O)c2cccc3c(N4CCCCC4)ccc(c23)C1=O,16,6,31,-4,-12,.,.
CCOC(=O)C(C)Oc1cccc2c(=O)n(CC(=O)NCc3ccccc3)ccc12 (centres undefined),-22,-25,2,-1,22*,14,20
Cc1cc(-c2ccc(C(C)C)c(S(=O)(=O)N3CCN(c4ccccc4)CC3)c2)on1,-15,-23,14,0,27*,30*,40*
CCOC(=O)c1sc(NC(=O)Nc2ccc(Cl)cc2)cc1C,79*,67*,86*,-2,35*,63*,72*
O=C(N/C(=C\c1ccc([N+](=O)[O-])cc1)C(=O)N1CCCCC1)c1ccccc1Br,-28,-31,51*,-2,-4,.,.
O=C(NCCCC1CCCC1)C1CCC(=O)N(Cc2cccc(F)c2)C1 (centres undefined),-12,-19,8,-6,-5,.,.
O=C(CN1C(=O)/C(=C\c2cccc(Cl)c2)Sc2ccccc21)NCCCN1CCOCC1,-11,0,11,1,25*,26*,36*
COc1ccc2oc(C(=O)NC3CCCCC3)c(C)c2c1,-3,-4,34,-3,29*,20,30*
CCc1ccc(S(=O)(=O)NCc2cn3ccsc3n2)s1,-1,-7,14,-3,-7,.,.
N#C/C(=C/c1ccco1)C(N)=S,-8,-9,18,5,2,.,.
Cc1ccccc1Nc1nc(N)nc(CSc2nnc3sc4ccccc4n23)n1,2,-18,2,-3,-12,.,.
N#CCCN1CCN(Cc2cc(-c3ccccc3)ccc2O)CC1,-17,-11,22,-6,31*,3,12
Cn1nnc(NC(=S)NC(=O)Cc2ccccc2)n1,-5,6,18,3,-9,.,.
CCCC(=O)Nc1nc(-c2ccc(OC)cc2)cs1,-12,-15,17,-4,22*,24*,36*
COC(=O)C(Cc1ccc(O)cc1)N1Cc2ccccc2C1=O (centres undefined),-2,-8,5,-7,-2,.,.
CCOC(=O)c1sc(NC(=O)c2cccc(S(=O)(=O)N(CC)CC)c2)cc1C,-22,-16,27,-4,-1,.,.
SMILES,CHO parental Ca,OX1R antag-1,OX1R antag-2,GalR3 antag,GPR7 antagonist,GPR7 antag cf,MCHR1 antag
COc1ccc(C)cc1NC(=O)NNC(=O)C(C)Oc1ccc([N+](=O)[O-])cc1 (centres undefined),-12,-29,7,0,-3,.,.
O=S(=O)(Nc1cccc(-c2cn3c(n2)SCC3)c1)c1ccc(F)cc1F,-1,-1,20,-4,25*,7,0
CC(C)(C)c1ccc(C(=O)N2CCC(C(=O)c3ccccc3)CC2)cc1,25,-1,-6,-11,41*,39*,38*
O=C(N/N=C/c1ccc(O)cc1)c1ccc(COc2cc(Cl)ccc2Cl)o1,59*,67*,5,-3,53*,68*,78*
Cc1ccc(NC(=O)COc2cccc(C)c2C)cc1S(=O)(=O)N1CCCCCC1,3,-12,19,0,.,.,.
CC1(C)CC(C(CC(=O)N2CCCC2)Cc2ccccc2)CCO1 (centres undefined),-10,-21,-1,1,23*,9,14
COc1ccc(C(CCN(Cc2ccc(OC)c(OC)c2)C(C)=O)C(C)C)cc1 (centres undefined),.,.,.,-7,1,.,.
O=C(N/C(=C\c1ccc([N+](=O)[O-])cc1)C(=O)N1CCCCC1)c1ccc(Br)o1,9,-26,24,5,3,.,.
Cc1cc2nc3c(=O)[nH]c(=O)[nH]c3nc2c([N+](=O)[O-])c1N,.,.,.,0,25*,13,4
Cc1cc(SCc2ccc([N+](=O)[O-])cc2)nc(=O)[nH]1,-12,10,17,-9,26*,4,4
Cc1cccc(N2CCN(C(=O)C3CCN(c4ncnc5c4nc4n5CCCCC4)CC3)CC2)c1C,-11,21,17,7,27*,25*,61*
Cc1ccccc1N1CCN(c2ccccc2NC(=O)/C=C\C(=O)O)CC1,.,.,.,-12,.,.,.
O=C(NCc1ccco1)c1ccc(C(=O)NCc2ccco2)cc1,.,.,.,-3,.,.,.
Cc1ccccc1OCc1nnc(SCC(=O)O)n1Cc1ccccc1,-12,-3,14,-1,1,.,.
Cc1ccccc1NC(=O)c1cccc(C(=O)Nc2ccccc2C)n1,-23,-39,6,-7,33*,11,37*
CCN(CC(=O)Nc1c(F)cccc1F)C(=O)CCCN1C(=O)c2cccc3cccc(c23)C1=O,.,.,.,-4,.,.,.
COc1ccc(OC)c(CCNC(=O)c2ccc3c(c2)N(Cc2ccc(F)cc2)CCS3)c1,-17,27,29,.,21,.,.
Cc1onc(-c2ccccc2)c1CNC(=O)Nc1ccc(C(F)(F)F)cc1,20,27,49*,0,24*,28*,52*
O=C(c1ccccc1-c1ccccc1)N1CCN(c2ccccn2)CC1,-23,-38,10,-5,27*,23,24*
COc1ccc2cc3cc(C(=O)N4CCN(C5CCCCC5)CC4)oc3nc2c1,-4,-9,15,.,-7,.,.
CCCNc1nc(Nc2ccc(C)c(Cl)c2)c2cnn(C)c2n1,-17,-31,3,-13,-15,.,.
